Screens (PubChem BioAssay)
Sampled rows, rich in hits. Any-hit rate of the full collection: about 5.7%.
SKKanGAS inh: S. pyogenes SKKanGAS growth inhibitors in kanamycin, primary screen, streptokinase expression inhibitor project, SKKanGAS strain, BacTiter-Glo luminescence; 6 h; inhibition, % at 7.5 µM; 1.3% of 300,000 active;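 active = mean replicate score, as percent of positive control median, at least 50; inconclusive = mean below 50 but one replicate at or above 50; inactive = mean and every replicate below 50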;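 also: strain carries kanamycin resistance gene driven by streptokinase promoter and grows in 40 µg/ml kanamycin; loss of luminescence reflects streptokinase promoter inhibition or plain growth inhibition; 0% = median of DMSO wells and 100% = positive control at its reference dose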
Calb FLC: C. albicans growth inhibition with fluconazole, primary screen, CaCi-2 strain, Alamar Blue fluorescence. growth inhibition, % (concentration not given with the values). C. albicans CaCi-2 (fluconazole-resistant clinical isolate) + fluconazole, 48 h. 0.57% of 300,000 active;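 active = growth inhibition above about 58% in most replicates, limit read from the data, passing the limit was not always enough; inconclusive = exactly half the replicates above a set limit; inactive = most replicates below a set limit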;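 also: all wells also contain fluconazole at 8 µg/ml as a sub-toxic cotreatment; 0% = median of DMSO wells and 100% = median of geldanamycin control wells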
Beta cell apopt: inhibitors of cytokine-induced beta cell apoptosis, primary screen, luminescence; protection from apoptosis, % (concentration not given with the values); AID 435005, 2010; 0.8% of 300,000 active; INS-1E cytokine-induced death, ATP luminescence, 48 h; percent of positive-control rescue, neutral wells zero;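 active = Every replicate reaches about 75%, or at least half do and their mean reaches it too, limit read from the data; inconclusive = At least half of replicates reach the limit but their mean does not; inactive = Under half of replicates reach the limit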;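 also: 0% = cytokine-treated negative control wells and 100% = positive control rescue; higher means more ATP so stronger rescue from cytokine killing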
Mdm2 MdmX PPI: inhibitors of human Mdm2-MdmX association, primary screen, cell-based, luminescence, split luciferase, SaOS-2, uHTS; Protein Mdm4 (Homo sapiens) + E3 ubiquitin-protein ligase Mdm2 (Homo sapiens), …; SaOS-2 split-luciferase Mdm2/MdmX complementation; inhibition, % at 8 µM; 3% of 330,000 active;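 active = inhibition of at least 50% at 8 µM in the primary screen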
T cruzi inh: inhibitors of intracellular T. cruzi growth, primary screen, luminescence, NIH3T3 host cells | T. cruzi beta-gal in NIH3T3, 90 h | inhibition, % (concentration not given with the values) | 1.4% of 300,000 active | AID 1885, 2009;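 active = mean inhibition across valid replicates above about 55%, limit read from the data; inconclusive = mean below that limit but half or more replicates reach it; inactive = mean below it, under half of replicates reach it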;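 also: signal also drops with host cell toxicity which is not excluded here; 0% = plate median of DMSO wells and 100% = zero luminescence signal; higher percent means less beta-gal luminescence so fewer parasites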
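Incubation – ≥90 h infection period, 3 h prior cell attachment · System – NIH/3T3 fibroblasts plus reporter T. cruzi · Doses – compound pinned at 50 nL/well, DMSO · Read-out basis – percent inhibition of parasite-derived β-gal signal · Signal – luminescent β-galactosidase signal after 60 min lysis · Also added – 5000 T. cruzi trypomastigotes/well · Medium – Low-serum DMEM with 2% FBS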
CSC inhib: cancer stem cell viability inhibitors, primary screen, luminescence; cancer stem cell-like cells viability; inhibition, % at 7.5 µM; 1.1% of 300,000 active; in the data active = inhibition above about 75%; inconclusive = no clear call, values can overlap the other calls; tested in HMLE shEcad cells
Mdm2 MdmX conf: Mdm2-MdmX complex disruptors, retested hits, confirmation, luminescence, single concentration; shares compounds with Mdm2 MdmX PPI; Mdm2-MdmX binding, luminescent assay; inhibition, % at 8 µM; 55% of 10,000 active; AID 489028, 2010; in the data active = inhibition above about 40%
Full FLuc ctr: full-length luciferase signal inhibition, confirmation, counter-screen for Mdm2/MdmX interaction inhibitor project, cell-based, single concentration, SaOS-2 | AID 504607, 2011 | SaOS-2 full-length luciferase counterscreen, luminescence | inhibition, % at 8 µM | 77% of 6,200 active | shares compounds with Mdm2 MdmX PPI;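 active = mean inhibition at 8 µM reaching about 37%, which flags the compound as non-specific, limit read from the data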;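 also: p53-null SaOS-2 cells with luciferase driven by a doxycycline-inducible promoter; compound on cells about two nights before reading with doxycycline added after day one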
* marks the source's active call; other numbers are inactive results; ? = inconclusive; . = no result given.

SMILES	SKKanGAS inh	Calb FLC	Beta cell apopt	Mdm2 MdmX PPI	T cruzi inh	CSC inhib	Mdm2 MdmX conf	Full FLuc ctr
C/C(=N\NC(=O)c1nnn(-c2nonc2N)c1CSc1ccccc1)c1ccc2c(c1)OCO2	0.3	1.7	-2.8	54.0*	0.8	.	17.4	.
CCOc1ccc2oc(C(=O)OCC(=O)N3CC(C)OC(C)C3)c(C)c2c1 (configuration not stated)	.	.	-4.9	-5.4	.	1.4	.	.
O=C1CN(c2nc(-c3ccccc3)c3cc(Cl)ccc3n2)c2ccccc2N1	12.7	-4.1	42.1	67.8*	-10.1	-28.8	0.9	.
CC(C)C[C@@]12C(=O)N(c3cccc(Br)c3)C(=O)N1[C@H](c1ccc(F)cc1)[C@@H]1C(=O)N(C3CCCCC3)C(=O)[C@@H]12	4.1	18.9	3.1	10.3	38.4	12.7	.	.
Cc1noc2ncnc(Sc3ccccc3Cl)c12	-0.8	0.1	-12.6	70.1*	45.1	-8.8	-4.2	.
CCOC(=O)NC(=O)/C(C#N)=N\Nc1cccc(Cl)c1	8.2	-5.3	0.8	58.6*	-12.7	36.6	63.6*	57.9*
Cc1cc2cc3c(cc2nc1SCC(=O)N1CCCC1)OCCO3	-2.5	-5.7	.	-11.1	18.5	.	.	.
COC(=O)c1ccc(Nc2cc(C)nc3ccc(C)cc23)cc1	-4.1	-11.1	32.0	100.2*	8.4	30.2	66.3*	52.1*
COc1ccc(NC(=O)[C@H](Cc2c[nH]c3ccccc23)NC(=O)[C@@H]2Cc3ccccc3CN2)cc1	0.2	4.8	.	92.0*	4.6	-2.8	72.8*	38.6*
COc1ccc(OC)c(NC(=O)c2oc3ccccc3c2NC(=O)C2CC2)c1	-1.3	-2.3	8.6	57.9*	-0.3	-0.9	17.6	.
COc1ccc(NC(=O)C2=CC(c3cccs3)=NS(=O)(=O)N2C)cc1	-5.0	-1.8	-3.0	55.3*	10.4	.	30.6	.
Cc1ccc(NC(=O)Nc2ccc3c(c2)OCO3)cc1F	-9.5	-8.6	-17.2	-110.5	11.0	-6.9	.	.
CCOc1ccccc1NC(=O)c1sc2nc(C)nc(N3CCOCC3)c2c1C	8.7	-2.9	-10.3	-15.8	10.5	-7.6	.	.
CCSC1(SCC)N=C(N)C2(C#N)C(c3ccccc3)NC3=C(CCC3)C12C#N (configuration not stated)	8.7	4.6	-1.0	42.0	-27.2	-6.8	.	.
CN(Cc1ccccc1)C(=O)CCC1CCN(C(=O)CCC(F)(F)F)CC1	-0.2	-6.4	-2.9	-35.0	7.8	3.2	.	.
Cc1nnc2c3ccccc3c(-c3ccccc3)nn12	6.1	-10.2	-28.3	63.6*	-30.6	-18.2	27.8	.
CCN1C(=NCCCCO)N[C@@H](c2cccc(F)c2)C(C(=O)OC)=C1C	2.6	1.0	-5.0	7.9	-2.7	6.0	.	.
O=C(Nc1ccc(F)cc1F)c1cccc(C(=O)Nc2ccc(F)cc2F)n1	-1.9	-5.0	68.7	94.8*	-10.1	56.3	87.0*	50.1*
Cc1ccc(NCC(=O)N/N=C\c2ccc([N+](=O)[O-])o2)cc1	-18.1	7.0	18.6	4.7	52.4	-7.2	.	.
COc1ccc(-c2oc3cccnc3c2C#CC2(O)CCCCC2)cc1	57.0*	-8.1	2.9	52.4*	17.5	36.0	38.6	.
Cc1nc(SCC(=O)NCC2CCCO2)c2cc(-c3ccccc3)sc2n1 (configuration not stated)	.	.	1.8	71.3*	.	.	15.1	.
